Measurements as given in ChEMBL document CHEMBL2203116, “Synthesis and evaluation of novel carbon-11 labeled oxopurine analogues for positron emission tomography imaging of translocator protein (18 kDa) in peripheral organs” (J Med Chem, 2011).

What was measured:
[1] = test system: Heart; test: Drug uptake in Sprague-Dawley rat heart at 0.15 nmol, iv pretreated with unlabeled (R)-PK11195 by PET scanning; type: ADME, organism-based; details: in vivo
How it was run: (§1)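 Isoflurane-anesthetized Sprague-Dawley rats underwent 30-min PET after iv [11C]radioligand, with unlabeled blocker given iv 1 min before tracer. Blockers were (R)-PK11195 at 3.0 mg/kg or AC-5216 at 1.0 mg/kg in 300 μL saline with 10% ethanol and 5% polysorbate 80. Regional uptake was decay-corrected SUV (n = 4).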

[2] = test system: Lung; test: Drug uptake in Sprague-Dawley rat lung at 0.15 nmol, iv pretreated with unlabeled AC-5216 by PET scanning; type: ADME, organism-based; details: in vivo
How it was run: (§2)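 Male Sprague-Dawley rats (6–8 weeks old), isoflurane-anesthetized, prone. ROIs on lung, heart, kidney, liver, small intestine and cardiac blood pool. Uptake decay-corrected to injection time and expressed as SUV (body-weight normalized). n = 4, mean ± SD.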

[3] = test system: Heart; test: Drug uptake in Sprague-Dawley rat heart at 0.15 nmol, iv pretreated with unlabeled AC-5216 by PET scanning; type: ADME, organism-based; details: in vivo; how it was run: as §1
[4] = test system: Kidney; test: Drug uptake in Sprague-Dawley rat kidney at 0.15 nmol, iv pretreated with unlabeled AC-5216 by PET scanning; type: ADME, organism-based; details: in vivo; how it was run: as §2
[5] = test system: Liver; test: Drug uptake in Sprague-Dawley rat liver at 0.15 nmol, iv pretreated with unlabeled AC-5216 measured after 27.5 mins by PET scanning relative to control; type: ADME, organism-based; details: in vivo
How it was run: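 Male Sprague-Dawley rats, 6-8 weeks, isoflurane-anesthetized. A blocking TSPO ligand (1.0 mg/kg, in 300 μL saline with 10% ethanol and 5% polysorbate 80) was injected 1 min before iv radioligand (16-18 MBq/200 μL). Liver ROI as decay-corrected SUV (injected activity, body weight), 27.5-min value versus controls; n = 4.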

[6] = Metabolic stability in Sprague-Dawley rat lung assessed as unchanged compound at 0.32 nmol, iv after 30 mins by analytical radio- HPLC; type: ADME, organism-based; details: read-out: Stability
[7] = Metabolic stability in Sprague-Dawley rat heart assessed as unchanged compound at 0.32 nmol, iv after 30 mins by analytical radio- HPLC; type: ADME, organism-based; details: read-out: Stability
How it was run: (§3)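 Rats (n = 3) given radioligand iv (37 MBq/100 μL, 0.32 nmol) and killed at 30 min. Heart and kidney homogenized in ice-cold MeCN/H2O 4/6, centrifuged 15000 rpm for 1 min at 4 °C. Supernatant run on analytical radio-HPLC (C18, MeCN/H2O 4/6). Percent parent = parent peak area over total peak areas, decay-corrected. Mean ± SD.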

[8] = Metabolic stability in Sprague-Dawley rat kidney assessed as unchanged compound at 0.32 nmol, iv after 30 mins by analytical radio- HPLC; type: ADME, organism-based; details: read-out: Stability; how it was run: as §3
[9] = Metabolic stability in Sprague-Dawley rat plasma assessed as unchanged compound at 0.32 nmol, iv after 30 mins by analytical radio- HPLC; type: ADME, organism-based; details: read-out: Stability
[10] = test system: Brain; test: Biodistribution in LPS-treated Sprague-Dawley rat brain at 0.19 nmol, iv by gamma counting; type: ADME, organism-based; details: in vivo
How it was run: (§4)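 Male Sprague-Dawley rats were given intratracheal LPS (E. coli O127:B8, 5.0 mg/kg in 50 μL saline) or 50 μL saline vehicle 24 h before tracer. [11C]Radioligand (16 MBq/200 μL, 0.19 nmol) in saline was injected via the tail vein. Rats were killed at 30 min (n = 4 per group). Tissues were weighed and gamma-counted, expressed as decay-corrected %ID/g.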

[11] = test system: Lung; test: Biodistribution in LPS-treated Sprague-Dawley rat lung at 0.19 nmol, iv by gamma counting; type: ADME, organism-based; details: in vivo; how it was run: as §4
[12] = test system: Heart; test: Biodistribution in LPS-treated Sprague-Dawley rat heart at 0.19 nmol, iv by gamma counting; type: ADME, organism-based; details: in vivo; how it was run: as §4
[13] = test system: Liver; test: Biodistribution in LPS-treated Sprague-Dawley rat liver at 0.19 nmol, iv by gamma counting; type: ADME, organism-based; details: in vivo; how it was run: as §4
[14] = test system: Kidney; test: Biodistribution in LPS-treated Sprague-Dawley rat kidney at 0.19 nmol, iv by gamma counting; type: ADME, organism-based; details: in vivo; how it was run: as §4
[15] = test system: Spleen; test: Biodistribution in LPS-treated Sprague-Dawley rat spleen at 0.19 nmol, iv by gamma counting; type: ADME, organism-based; details: in vivo; how it was run: as §4
[16] = test system: Pancreas; test: Biodistribution in LPS-treated Sprague-Dawley rat pancreas at 0.19 nmol, iv by gamma counting; type: ADME, organism-based; details: in vivo; how it was run: as §4
[17] = test system: Adrenal; test: Biodistribution in LPS-treated Sprague-Dawley rat adrenal at 0.19 nmol, iv by gamma counting; type: ADME, organism-based, Adrenal tissue; details: in vivo; how it was run: as §4
[18] = test system: Rattus norvegicus; test: Biodistribution in LPS-treated Sprague-Dawley rat small intestine at 0.19 nmol, iv by gamma counting; type: ADME, organism-based; details: in vivo; how it was run: as §4
[19] = test system: Blood; test: Biodistribution in Sprague-Dawley rat blood at 0.19 nmol, iv by gamma counting; type: ADME, organism-based; details: in vivo; how it was run: as §4
[20] = test system: Brain; test: Biodistribution in Sprague-Dawley rat brain at 0.19 nmol, iv by gamma counting; type: ADME, organism-based; details: in vivo; how it was run: as §4
[21] = test system: Lung; test: Biodistribution in Sprague-Dawley rat lung at 0.19 nmol, iv by gamma counting; type: ADME, organism-based; details: in vivo; how it was run: as §4
[22] = test system: Heart; test: Biodistribution in Sprague-Dawley rat heart at 0.19 nmol, iv by gamma counting; type: ADME, organism-based; details: in vivo; how it was run: as §4
[23] = test system: Liver; test: Biodistribution in Sprague-Dawley rat liver at 0.19 nmol, iv by gamma counting; type: ADME, organism-based; details: in vivo; how it was run: as §4
[24] = test system: Kidney; test: Biodistribution in Sprague-Dawley rat kidney at 0.19 nmol, iv by gamma counting; type: ADME, organism-based; details: in vivo; how it was run: as §4
[25] = test system: Spleen; test: Biodistribution in Sprague-Dawley rat spleen at 0.19 nmol, iv by gamma counting; type: ADME, organism-based; details: in vivo; how it was run: as §4
[26] = test system: Pancreas; test: Biodistribution in Sprague-Dawley rat pancreas at 0.19 nmol, iv by gamma counting; type: ADME, organism-based; details: in vivo; how it was run: as §4
[27] = test system: Rattus norvegicus; test: Biodistribution in Sprague-Dawley rat small intestine at 0.19 nmol, iv by gamma counting; type: ADME, organism-based; details: in vivo; how it was run: as §4
[28] = test system: Muscle tissue; test: Biodistribution in Sprague-Dawley rat muscle at 0.19 nmol, iv by gamma counting; type: ADME, organism-based; details: in vivo; how it was run: as §4
[29] = test system: Blood; test: Drug uptake in Sprague-Dawley rat cardiac blood pool at 0.15 nmol, iv after 27.5 mins by PET scanning; type: ADME, organism-based; details: in vivo
How it was run: (§5)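 Isoflurane-anesthetized male Sprague-Dawley rats lay prone and received an iv bolus of [11C]radioligand in 200 μL. 3D list-mode emission scans ran 30 min from injection. Regions of interest were drawn on the organs and cardiac blood pool. Uptake was decay-corrected to injection time and expressed as SUV (normalized to injected radioactivity and body weight). Values are mean of n = 4.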

[30] = test system: Liver; test: Drug uptake in Sprague-Dawley rat liver at 0.15 nmol, iv after 27.5 mins by PET scanning; type: ADME, organism-based; details: in vivo; how it was run: as §2
[31] = test system: Kidney; test: Drug uptake in Sprague-Dawley rat kidney at 0.15 nmol, iv up to 30 mins by PET scanning; type: ADME, organism-based; details: in vivo, 0.5 h; how it was run: as §2
[32] = test system: Intestine; test: Drug uptake in Sprague-Dawley rat small intestine at 0.15 nmol, iv up to 30 mins by PET scanning; type: ADME, organism-based; details: in vivo, 0.5 h; how it was run: as §2
[33] = test system: Heart; test: Drug uptake in Sprague-Dawley rat heart at 0.15 nmol, iv after 2 mins by PET scanning; type: ADME, organism-based; details: in vivo; how it was run: as §5
[34] = test system: Kidney; test: Drug uptake in Sprague-Dawley rat kidney at 0.15 nmol, iv after 2 mins by PET scanning; type: ADME, organism-based; details: in vivo; how it was run: as §2
[35] = test system: Liver; test: Drug uptake in Sprague-Dawley rat liver at 0.15 nmol, iv after 2 mins by PET scanning; type: ADME, organism-based; details: in vivo; how it was run: as §2
[36] = test system: Lung; test: Drug uptake in Sprague-Dawley rat lung at 0.15 nmol, iv after 27.5 mins by PET scanning; type: ADME, organism-based; details: in vivo; how it was run: as §2
[37] = test system: Heart; test: Drug uptake in Sprague-Dawley rat heart at 0.15 nmol, iv after 27.5 mins by PET scanning; type: ADME, organism-based; details: in vivo; how it was run: as §5
[38] = test system: Kidney; test: Drug uptake in Sprague-Dawley rat kidney at 0.15 nmol, iv after 27.5 mins by PET scanning; type: ADME, organism-based; details: in vivo; how it was run: as §2

Drug uptake [1]: Not Active | Drug uptake [2]: Not Active | Drug uptake [3]: Not Active | Drug uptake [4]: Not Active | fold change (FC) [5]: 1.5 | remaining at 0.5 h [6]: 92.1% | remaining at 0.5 h [7]: 93.8% | remaining at 0.5 h [8]: 94.7% | remaining at 0.5 h [9]: 23.4% | Drug uptake [10]: 0.02 % ID/g | Drug uptake [11]: 3.54 % ID/g | Drug uptake [12]: 2.17 % ID/g | Drug uptake [13]: 1.03 % ID/g | Drug uptake [14]: 1.97 % ID/g | Drug uptake [15]: 1.88 % ID/g | Drug uptake [16]: 0.37 % ID/g | Drug uptake [17]: 5.27 % ID/g | Drug uptake [18]: 2.68 % ID/g | Drug uptake [19]: 0.06 % ID/g | Drug uptake [20]: 0.02 % ID/g | Drug uptake [21]: 1.65 % ID/g | Drug uptake [22]: 2.1 % ID/g | Drug uptake [23]: 0.53 % ID/g | Drug uptake [24]: 1.78 % ID/g | Drug uptake [25]: 1.88 % ID/g | Drug uptake [26]: 0.38 % ID/g | Drug uptake [27]: 1.57 % ID/g | Drug uptake [28]: 0.11 % ID/g | SUV [29]: 0.4 | SUV [30]: 0.5 | Drug uptake [31]: Active | Drug uptake [32]: Active | SUV [33]: 4.6 | SUV [34]: 3.3 | SUV [35]: 1.6 | SUV [36]: 0.5 | SUV [37]: 0.9 | SUV [38]: 1
SMILES: CCN(Cc1ccncc1)C(=O)Cn1c(=O)n([11CH3])c2cnc(-c3ccccc3)nc21
